# This is a sample that favours compounds with a hit; in the whole collection about 2.6% have one here.
# proCasp7 act = procaspase-7 activators, primary screen, counter-screen for procaspase-3 activator project, biochemical, absorbance, HTS, human. AID 463210, 2010. Caspase-7 (Homo sapiens), P55210. activation, % at 8.5 µM. hit rate 0.093% among 330,000. recombinant procaspase-7, Ac-DEVD-pNA absorbance 405 nm; D23A/D198A/D206A triple mutant, cannot self-cleave; scale: DMSO 0, 5 µM enzyme 100;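 active = percent activation above the screen-wide mean plus 3 SD, cut at about 25% in these data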
#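 Assay system: Uncleavable procaspase-7 mutant enzyme / Input: 2 µM procaspase-7 mutant as dispensed / Dosing: single nominal 8.5 µM compound dose, 0.8% DMSO final / Timing: 1 h enzyme–compound preincubation and 2 h substrate reaction, both 25 °C / Detection: p-Nitroaniline absorbance at 405 nm, read at 0 and 120 min / Replication: singlicate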
# AHR activator = AHR activators, primary screen, cell-based, luminescence, luciferase reporter, human | Aryl hydrocarbon receptor (Homo sapiens), P35869 | AHR-responsive luciferase reporter cells | activation, % at 5 µM | hit rate 2.5% among 320,000; in the data active = activation above about 47%;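 note: 0% = vehicle wells and 100% = reference agonist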
# PolyA inhibitor = polyadenylation inhibitors in yeast reporter cells, primary screen, luminescence, S. cerevisiae; S. cerevisiae SKY197-pL101 polyadenylation reporter, beta-gal luminescence; efflux-impaired pdr1/pdr3 knockout yeast; score 100 = 6 SD above DMSO; activity score, % at 12 µM; hit rate 0.02% among 300,000;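 active = lowest replicate activity score at least 50, where 100 means six control SD above control mean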;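 note: yeast exposed to compound for 9 h at 30 °C; higher score means more reporter readthrough which indicates perturbed polyadenylation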
# procasp3 activ = activators of human procaspase-3 D3A mutant, primary screen, biochemical, absorbance, PC-3 D3A mutant, single concentration; hit rate 0.11% among 330,000; AID 463141, 2010; recombinant procaspase-3 D3A, Ac-DEVD-pNA absorbance 405 nm; activation, % at 8.5 µM; Caspase-3 (Homo sapiens), P42574;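 active = activation above the mean of all tested compounds plus 3 SD, cut at about 21% in these data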;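 note: 0% = DMSO alone and 100% = DMSO wells spiked with extra 5 µM PC-3 D3A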
#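 Technique: 405 nm absorbance of p-nitroaniline, reads at 0 and 120 min; Test system: Procaspase-3 D3A mutant; Incubation: 1 h enzyme-compound preincubation, then 2 h substrate reaction, 25 °C; Repeats: singlicate, each compound tested once; Benchmarks: low control DMSO wells, high control DMSO plus 5 µM PC-3 D3A.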
# AHR act cf = AHR activators, confirmation, cell-based, luminescence, luciferase reporter, human | human cells, AHR-responsive luciferase reporter | shares compounds with AHR activator | activation, % at 9 µM | hit rate 87% among 2,300; in the data active = activation above about 49%;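 note: HepG2 hepatoma cells carrying a DRE-driven firefly luciferase reporter; 0% = vehicle wells and 100% = reference agonist wells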
# PXR counter = human PXR activators, counter-screen for AHR activator project, cell-based, luciferase luminescence; shares compounds with AHR activator; hit rate 88% among 2,300; activation, % at 11.6 µM; cell-based PXR reporter; AID 434939, 2010; in the data active = activation above about 11%;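 note: human hepatoma DPX-2 cells expressing full-length human PXR; 0% = DMSO and 100% = reference agonist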
# Target sequence (O75469 whole entry, looked up): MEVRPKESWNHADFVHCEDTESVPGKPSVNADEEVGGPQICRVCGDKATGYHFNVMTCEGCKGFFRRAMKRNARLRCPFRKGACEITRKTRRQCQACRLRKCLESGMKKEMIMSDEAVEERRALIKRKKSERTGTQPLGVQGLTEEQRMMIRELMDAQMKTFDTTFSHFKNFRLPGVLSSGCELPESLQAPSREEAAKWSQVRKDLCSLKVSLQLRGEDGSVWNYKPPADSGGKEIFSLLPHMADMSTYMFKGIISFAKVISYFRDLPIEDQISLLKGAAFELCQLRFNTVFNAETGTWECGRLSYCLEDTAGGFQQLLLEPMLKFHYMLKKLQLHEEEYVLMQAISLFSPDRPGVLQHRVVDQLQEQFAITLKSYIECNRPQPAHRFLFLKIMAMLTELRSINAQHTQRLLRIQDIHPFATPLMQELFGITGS
# * hit, by the source's call; · = no result given; + = active, no number.
SMILES,proCasp7 act,AHR activator,PolyA inhibitor,procasp3 activ,AHR act cf,PXR counter
Cc1cccc(N(CC(O)CN2CCCC2)S(=O)(=O)c2ccccc2)c1 (stereo not given),1.2,0.5,6.4,3.9,·,·
COc1cc2c(cc1NC(=O)c1ccc(C)c([N+](=O)[O-])c1)oc1ccccc12,5.2,44.0,-2.6,2.9,·,·
COc1cccc(-c2cc(-c3cccnc3)nc(N)c2C#N)c1,-4.9,29.2,17.2,-0.5,·,·
CC1CCc2sc(C(=O)N=Nc3c(O)[nH]c4ccccc34)cc2C1 (stereo not given),-1.6,83.9*,-9.9,6.3,102.9*,8.2
Oc1c(C(c2ccc(F)cc2)N2CCc3ccccc3C2)sc2ncnn12 (stereo not given),-21.5,96.3*,7.4,-14.3,77.7*,33.5*
Cn1c(NCc2ccccc2O)nc2ccccc21,-2.1,-1.4,-3.0,4.5,·,·
COc1ccc(C2CCCN2C(=S)Nc2cccc(C)c2C)cc1OC (stereo not given),5.0,1.1,-8.1,-6.6,·,·
O=C(c1noc2c1CCCC2)N1CCCC(N2CCN(c3ccccc3F)CC2)C1 (stereo not given),-15.1,3.7,8.1,1.5,·,·
CCc1ccc(OCC(=O)N2CC(C(N)=O)Oc3ccccc32)cc1 (stereo not given),-2.7,43.1,8.2,1.8,·,·
Cc1c(C(=O)Nc2ccccc2[N+](=O)[O-])csc1-c1ccccc1,0.3,122.1*,-12.6,3.2,63.4*,27.4*
Nc1c2c(nc3c1CCCC3)CCCC2 (tested in a mixture with another compound),0.1,9.0,9.0,0.7,·,·
Cc1nn(CC(=O)c2ccc3c(c2)OCCO3)c(=O)c(C#N)c1C,6.9,88.2*,·,2.4,91.2*,17.7*
CC(=O)c1ccc(N=Nc2ccc(N(C)C)cc2)cc1,-10.1,0.0,-1.9,3.8,·,·
NNc1nc2c(-c3ccc(Cl)cc3)nnn2c2ccccc12,-6.7,97.2*,-1.7,-10.3,117.3*,16.1*
Cc1coc2cc3oc(=O)c(CCC(=O)N4C[C@H]5C[C@@H](C4)c4cccc(=O)n4C5)c(C)c3cc12,-6.4,-1.0,-9.2,6.1,·,·
Cc1c(OCC(=O)N(C)c2ccccc2)ccc2c3c(c(=O)oc12)CCC3,-4.7,4.5,-13.0,10.7,·,·
[S-]C(=Nc1ccc(Cl)cc1)N[n+]1ccccc1,-27.2,5.9,-7.1,-17.2,·,·
CSc1ccccc1OCc1cc(C(=O)N2CCc3[nH]cnc3C2c2ccccn2)no1 (stereo not given),4.1,0.8,5.9,4.1,·,·
COc1ccccc1C(=O)Nc1ccc2c(c1)OCO2,-1.1,145.7*,1.9,3.8,147.2*,53.3*
Fc1ccccc1CSc1nc2ncc(Br)cc2[nH]1,0.9,104.5*,-13.4,9.8,70.6*,99.8*
CCOC(=O)[C@H]1[C@H]2COc3cc(OC)ccc3[C@@H]2N2C(=O)N(c3cccc(Cl)c3)C(=O)[C@@]12C,-0.7,3.3,0.9,3.0,·,·
c1ccc2[nH]c(-c3ccnc4ccccc34)nc2c1,3.2,90.1*,-25.3,3.1,155.8*,25.7*
Cc1[nH]nc2c1/C(=N\O)CCC2,9.8,-1.1,-12.5,7.4,·,·
COc1cc(NC(=O)c2cccs2)c(OC)cc1NC(=O)c1ccco1,5.2,93.9*,3.8,-9.1,117.0*,10.4*
Cc1cc(C(F)(F)F)n2nc(-c3sccc3-n3cccc3)cc2n1,4.1,102.6*,-2.5,11.6,112.7*,44.0*
SMILES,proCasp7 act,AHR activator,PolyA inhibitor,procasp3 activ,AHR act cf,PXR counter
Cc1ccc(C(c2sc3ncnn3c2O)N2CCCCC2)cc1 (stereo not given),1.4,6.4,13.2,7.0,·,·
O=C(Nc1nc2ccccc2s1)c1cccc(N2C(=O)CCC2=O)c1,-1.4,34.0,3.7,-1.9,·,·
Cc1ccc(NCCC(=O)c2cccs2)cc1Cl,-11.4,86.4*,-16.8,-3.5,69.0*,11.6*
OC(COc1ccc2ccccc2c1)Cn1ccnc1 (stereo not given),10.0,28.3,5.0,-7.3,·,·
COc1ccc([C@H]2CC(=O)C=C(c3ccc(C)c([N+](=O)[O-])c3)C2)cc1,2.8,4.0,·,6.7,·,·
O=C(Nc1ccccc1OC(=O)c1ccc(Cl)cc1)c1ccc(Cl)cc1,6.6,79.5*,-10.6,2.1,83.4*,·
COc1ccccc1NC(=O)N1CCC(c2nc3cc(C)c(C)cc3[nH]2)CC1,6.7,133.2*,27.3,1.9,33.5,56.2*
CCC(Oc1ccccc1)C(=O)OCC(=O)N(CC)c1c(N)n(Cc2ccccc2)c(=O)[nH]c1=O (stereo not given),3.9,1.5,0.2,-5.0,·,·
CCCCOC(=O)Nc1nnc(/C=C/c2ccc(OC)cc2)s1,5.7,9.7,11.4,2.6,·,·
CCn1c2ccccc2c2cc(NC(=O)CSc3nnnn3-c3ccccc3)ccc21,7.3,81.6*,7.4,-7.3,133.5*,+
Cc1cccc(C(=O)Nc2sc3c(c2C(=O)O)CCCC3)c1,-3.3,7.7,-2.5,-2.1,·,·
O=C1/C(=C\Nc2ccc(OC(F)(F)F)cc2)CCN1c1ncccn1,2.3,5.8,-13.8,-0.1,·,·
COCCN1CC(C(=O)NCCc2nc(C)c(C)s2)CCC1=O (stereo not given),7.5,2.2,2.5,4.0,·,·
COc1ccc(/C=C/c2nc(N)nc(-c3ccccc3O)n2)cc1OC,-10.4,20.6,-12.2,7.4,·,·
N#C/C(=C\c1cccnc1)c1ccccc1[N+](=O)[O-],-4.1,9.4,12.6,-2.0,·,·
CC(Sc1nnnn1C)C(=O)NC1CCCC1 (stereo not given),-6.3,0.3,·,10.3,·,·
C[C@H](CO)N1C[C@H](C)[C@@H](CN(C)S(=O)(=O)c2ccc(F)cc2)Oc2c(NC(=O)Cc3ccccc3)cccc2C1=O,7.2,0.7,·,-0.4,·,·
CC12CCC(=O)N1C(C(=O)Nc1nc3ccc(Cl)cc3s1)CS2 (stereo not given),-1.8,127.1*,-2.2,6.8,109.5*,65.3*
COc1ccc(Nc2c(-c3ccc(OC)cc3)nc3cnccn23)cc1,7.4,15.0,-13.6,-5.0,·,·
Nc1nc(-c2ccccc2)nc2sc3c(c12)CCCC3,8.9,92.4*,-38.1,-2.7,88.8*,54.5*
Cc1ccc(C(=O)Nc2ccc3c(c2)OCO3)cc1Cl,-8.1,93.7*,-1.0,-6.3,118.0*,38.0*
Cc1cc2n(n1)C(c1ccc3c(c1)OCO3)Nc1ccccc1-2 (stereo not given),1.7,95.6*,-9.2,3.7,90.9*,41.7*
c1ccc(N(c2ccccc2)c2nc(-n3ccnc3)nc(-n3ccnc3)n2)cc1,12.1,2.6,-53.9,-1.4,·,·

# Screening results from PubChem BioAssay.
